Data published in ChEMBL document CHEMBL4028873, “The Discovery of a Dual TTK Protein Kinase/CDC2-Like Kinase (CLK2) Inhibitor for the Treatment of Triple Negative Breast Cancer Initiated from a Phenotypic Screen” (J Med Chem, 2017).
Activity calls are given as the source filed them. The calls are words filed in the database; no cut-off is given here.

Assays:
[1] = Volume of distribution at steady state in rat at 2 mg/kg, iv; assay type: ADME, organism-based; conditions: in vivo, read-out: Vdss
[2] = target: Dual specificity tyrosine-phosphorylation-regulated kinase 1B (Homo sapiens, UniProt Q9Y463); assay: Inhibition of full length human recombinant GST-tagged DYRK1B expressed in baculovirus by Z'-LYTE assay
Sequence of Dual specificity tyrosine-phosphorylation-regulated kinase 1B (Q9Y463 whole entry): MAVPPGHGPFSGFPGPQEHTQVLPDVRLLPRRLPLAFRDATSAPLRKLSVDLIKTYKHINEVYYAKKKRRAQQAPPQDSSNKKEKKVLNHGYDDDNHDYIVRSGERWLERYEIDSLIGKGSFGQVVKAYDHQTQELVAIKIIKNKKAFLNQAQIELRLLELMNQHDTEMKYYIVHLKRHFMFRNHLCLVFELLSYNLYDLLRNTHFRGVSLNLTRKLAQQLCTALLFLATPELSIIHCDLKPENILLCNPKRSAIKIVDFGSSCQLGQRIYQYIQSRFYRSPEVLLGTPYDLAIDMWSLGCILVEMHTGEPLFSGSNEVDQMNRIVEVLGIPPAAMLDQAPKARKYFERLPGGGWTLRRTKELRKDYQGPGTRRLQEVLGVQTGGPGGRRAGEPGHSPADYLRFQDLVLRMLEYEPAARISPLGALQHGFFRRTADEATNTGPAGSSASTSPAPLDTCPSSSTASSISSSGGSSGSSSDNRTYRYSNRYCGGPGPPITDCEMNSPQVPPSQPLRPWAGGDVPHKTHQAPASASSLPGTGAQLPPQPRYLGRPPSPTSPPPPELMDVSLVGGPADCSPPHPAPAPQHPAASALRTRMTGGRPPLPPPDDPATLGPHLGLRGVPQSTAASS

[3] = target: T1, Phosphatidylinositol 5-phosphate 4-kinase type-2 gamma (Homo sapiens, UniProt Q8TBX8); assay: Inhibition of PIP4K2C in human HCT116 cell lysate after 1 hr by LC-MS/MS analysis relative to control
T1 sequence (Q8TBX8 whole entry): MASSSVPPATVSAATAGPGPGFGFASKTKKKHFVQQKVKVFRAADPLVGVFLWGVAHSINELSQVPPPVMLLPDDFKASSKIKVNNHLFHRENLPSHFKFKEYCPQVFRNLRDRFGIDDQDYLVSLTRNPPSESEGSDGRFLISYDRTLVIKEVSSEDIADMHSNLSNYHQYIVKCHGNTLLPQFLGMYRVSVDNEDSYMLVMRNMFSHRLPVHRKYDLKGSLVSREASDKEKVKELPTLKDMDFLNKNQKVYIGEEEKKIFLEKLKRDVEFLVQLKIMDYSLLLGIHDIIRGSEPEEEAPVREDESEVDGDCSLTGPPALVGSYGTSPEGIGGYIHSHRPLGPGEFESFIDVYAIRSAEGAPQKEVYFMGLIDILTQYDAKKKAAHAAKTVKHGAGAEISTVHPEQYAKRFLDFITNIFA

[4] = target: c-Jun N-terminal kinase, JNK (Homo sapiens, UniProt P45983+P53779+P45984); assay: Binding affinity to JNK1/JNK2/JNK3 in human HCT116 cell lysate at 3 uM after 1 hr by LC-MS/MS analysis
Summary of the method: (§1)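 ActivX KiNative cellular kinase profiling. HCT-116 cells were grown in RPMI-1640 with 10% FBS and exposed to compound at 3 μM for 1 h, with DMSO-only controls. Cells were then washed with ice-cold PBS, scraped, pelleted and stored at −80 °C. Kinase binding was reported as percent occupancy relative to the untreated controls.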

[5] = target: Phosphorylase b kinase gamma catalytic chain, skeletal muscle/heart isoform (Homo sapiens, UniProt Q16816); assay: Binding affinity to PHKG1 in human HCT116 cells at 3 uM after 1 hr by LC-MS/MS analysis relative to control; assay type: cell-based; summary of the method: as §1
Sequence of Phosphorylase b kinase gamma catalytic chain, skeletal muscle/heart isoform (Q16816 whole entry, looked up, canonical isoform): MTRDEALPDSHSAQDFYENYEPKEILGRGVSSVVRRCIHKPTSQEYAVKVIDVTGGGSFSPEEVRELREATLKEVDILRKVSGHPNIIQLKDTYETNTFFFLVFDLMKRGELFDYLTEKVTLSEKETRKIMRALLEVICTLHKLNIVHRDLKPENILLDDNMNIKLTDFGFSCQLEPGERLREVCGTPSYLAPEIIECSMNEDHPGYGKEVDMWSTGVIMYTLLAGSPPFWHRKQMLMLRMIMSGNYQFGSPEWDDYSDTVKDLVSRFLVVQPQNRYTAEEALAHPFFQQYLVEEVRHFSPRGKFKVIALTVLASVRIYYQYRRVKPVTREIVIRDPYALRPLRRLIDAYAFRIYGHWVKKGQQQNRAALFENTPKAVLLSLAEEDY

MDA-MB-231 = assay: Antiproliferative activity against human MDA-MB-231 cells after 3 days by CellTiter-Glo assay; assay type: functional, cell-based
Summary of the method: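 Cell lines kept in vendor-recommended growth media; 3-day compound exposure, then CellTiter-Glo luminescence read. Percent inhibition per concentration normalized to DMSO control, triplicate wells.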

Mus musculus = assay: Toxicity in SCID mouse xenografted with human CAL51 cells assessed as loss in body weight at 20 mg/kg, iv administered every 7 days for 16 days relative to control; assay type: organism-based; conditions: in vivo
CAL-51 = assay: Antiproliferative activity against human CAL51 cells xenografted in SCID mouse assessed as tumor growth inhibition at 20 mg/kg, iv administered every 3 days for 16 days relative to control; assay type: functional; conditions: CAL-51, iv, read-out: TGI
Summary of the method: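 Mice bearing tumors of about 125 mm3 randomized (n = 8−10/group) and given compound intravenously at the listed doses and schedules. Tumors measured twice weekly by digital caliper on long and short axes; volume = width² × length/2.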

[6] = target: Voltage-gated inwardly rectifying potassium channel KCNH2 (Homo sapiens, UniProt Q12809); assay: Inhibition of human ERG
Sequence of Voltage-gated inwardly rectifying potassium channel KCNH2 (Q12809 whole entry): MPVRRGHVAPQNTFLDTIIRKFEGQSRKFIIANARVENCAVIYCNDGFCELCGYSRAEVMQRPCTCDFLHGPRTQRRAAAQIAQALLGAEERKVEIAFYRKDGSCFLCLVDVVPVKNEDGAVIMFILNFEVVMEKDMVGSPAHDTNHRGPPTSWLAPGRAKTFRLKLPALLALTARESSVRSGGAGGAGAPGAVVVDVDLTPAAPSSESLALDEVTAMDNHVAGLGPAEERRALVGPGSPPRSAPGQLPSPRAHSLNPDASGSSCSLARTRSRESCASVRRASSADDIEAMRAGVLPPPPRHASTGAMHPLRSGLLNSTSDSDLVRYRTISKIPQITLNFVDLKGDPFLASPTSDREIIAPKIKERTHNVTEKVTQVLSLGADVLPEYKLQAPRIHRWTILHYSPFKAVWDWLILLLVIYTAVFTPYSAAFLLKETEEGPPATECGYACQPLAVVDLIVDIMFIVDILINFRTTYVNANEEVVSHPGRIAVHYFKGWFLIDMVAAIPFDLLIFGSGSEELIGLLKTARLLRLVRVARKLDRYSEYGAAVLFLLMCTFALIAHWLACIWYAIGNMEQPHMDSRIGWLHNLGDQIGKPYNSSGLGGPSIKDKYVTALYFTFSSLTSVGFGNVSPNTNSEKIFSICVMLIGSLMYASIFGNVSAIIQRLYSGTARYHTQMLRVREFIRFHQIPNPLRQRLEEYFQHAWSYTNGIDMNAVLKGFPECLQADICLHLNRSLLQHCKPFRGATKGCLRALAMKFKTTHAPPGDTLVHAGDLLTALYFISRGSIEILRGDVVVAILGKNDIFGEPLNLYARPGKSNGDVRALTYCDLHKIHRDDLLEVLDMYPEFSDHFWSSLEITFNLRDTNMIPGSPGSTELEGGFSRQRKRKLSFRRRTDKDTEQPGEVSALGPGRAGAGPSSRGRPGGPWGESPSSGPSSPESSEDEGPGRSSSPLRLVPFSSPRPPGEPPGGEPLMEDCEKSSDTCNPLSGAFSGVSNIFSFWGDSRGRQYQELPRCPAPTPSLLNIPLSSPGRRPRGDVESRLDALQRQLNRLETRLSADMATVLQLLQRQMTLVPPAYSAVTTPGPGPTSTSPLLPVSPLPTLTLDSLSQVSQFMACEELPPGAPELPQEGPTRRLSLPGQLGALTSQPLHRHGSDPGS

[7] = MRT in SCID mouse at 5 mg/kg, iv; assay type: ADME, organism-based; conditions: in vivo
[8] = target: Dual specificity tyrosine-phosphorylation-regulated kinase 1A (Homo sapiens, UniProt Q13627); conditions: 3 uM

Vd [1]: 2.3 L/kg
IC50 [2]: 157 nM
IC50 [3]: 1300 nM
Activity [4]: > 75%
Activity [5]: 26%
MRT [7]: 5.2 h
inhibition [8]: > 80%
Structure (SMILES): CNC(=O)c1ccc(Nc2nc(OC3CCCC3)c3c(-c4ccc5nc(C)oc5c4)c[nH]c3n2)c(OC)c1
Activity (MDA-MB-231): Active
Activity (Mus musculus): Non-Toxic
inhibition in vivo at 20 mg/kg (CAL-51): 71%
IC50 [6]: > 33 µM
